According to ChEMBL document CHEMBL1127493, “Glycylcyclines. 1. A new generation of potent antibacterial agents through modification of 9-aminotetracyclines” (1994):
In brackets after ≈: the same amount, converted by molar mass.

Columns and labels:
Type in all cases: functional
[1] = tested on: Escherichia coli; experiment: In vitro minimum inhibitory concentration against Escherichia coli UBMS 88-1 (tet B efflux).
Procedure, shortened: (§1)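 Agar dilution on Mueller–Hinton II agar; inoculum (1-5) × 10^5 CFU/mL; antibiotic concentrations 32–0.004 µg/mL; plates incubated 18 h at 35 °C in forced-air incubator. MIC taken as lowest concentration inhibiting growth of the test organism (tetracycline-sensitive and tetracycline-resistant strains).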

[2] = tested on: Escherichia coli; experiment: In vitro minimum inhibitory concentration against Escherichia coli UBMS 90-4 (tet M ribosomal protection).; procedure, shortened: as §1
[3] = tested on: Staphylococcus aureus; experiment: In vitro minimum inhibitory concentration against Staphylococcus aureus UBMS 88-7 (tet K efflux).; procedure, shortened: as §1
[4] = tested on: Escherichia coli; experiment: In vitro minimum inhibitory concentration against Escherichia coli J3272 (tet C efflux).; procedure, shortened: as §1
[5] = tested on: Staphylococcus aureus; experiment: In vitro minimum inhibitory concentration against Staphylococcus aureus smith (sensitive).; procedure, shortened: as §1
[6] = tested on: Staphylococcus aureus; experiment: In vitro minimum inhibitory concentration against Staphylococcus aureus UBMS 90-1 (tet M ribosomal protection).; procedure, shortened: as §1
[7] = tested on: Staphylococcus aureus; experiment: In vitro minimum inhibitory concentration against Staphylococcus aureus UBMS 90-3 (sensitive).; procedure, shortened: as §1
[8] = tested on: Escherichia coli; experiment: In vitro minimum inhibitory concentration against Escherichia coli UBMS 90-5 (sensitive).; procedure, shortened: as §1
[9] = tested on: Escherichia coli; experiment: In vitro minimum inhibitory concentration against Escherichia coli J3272 (tet D efflux).; procedure, shortened: as §1
[10] = tested on: Escherichia coli; experiment: In vitro minimum inhibitory concentration against Escherichia coli PRP-1 (tet A efflux).; procedure, shortened: as §1
[11] = tested on: Enterococcus faecalis; experiment: In vitro minimum inhibitory concentration against Enterococcus faecalis ATCC 29212.; procedure, shortened: as §1

MIC [1] | MIC [2] | MIC [3] | MIC [4] | MIC [5] | MIC [6] | MIC [7] | MIC [8] | MIC [9] | MIC [10] | MIC [11] | SMILES
0.25 µg/mL | 0.12 µg/mL | 1 µg/mL | 0.5 µg/mL | 0.12 µg/mL | 0.12 µg/mL | 0.06 µg/mL | 0.12 µg/mL | 0.12 µg/mL | 1 µg/mL | 0.03 µg/mL | CN(C)CC(=O)Nc1ccc2c(c1O)C(=O)C1=C(O)[C@]3(O)C(O)=C(C(N)=O)C(=O)[C@@H](N(C)C)C3CC1C2.Cl (stereo partly drawn)
2 µg/mL | 32 µg/mL | 0.06 µg/mL | 4 µg/mL | 0.03 µg/mL | 2 µg/mL | 0.03 µg/mL | 1 µg/mL | – | 2 µg/mL | 0.12 µg/mL | CCN(CC)c1cc(N)c(O)c2c1CC1CC3[C@H](N(C)C)C(=O)C(C(N)=O)=C(O)[C@@]3(O)C(=O)C1=C2O.Cl (stereo partly drawn)
16 µg/mL (≈ 30.3 µM) | 8 µg/mL (≈ 15.1 µM) | 0.25 µg/mL (≈ 0.473 µM) | 32 µg/mL (≈ 60.5 µM) | 0.03 µg/mL (≈ 0.0568 µM) | 0.5 µg/mL (≈ 0.946 µM) | 0.03 µg/mL (≈ 0.0568 µM) | 0.5 µg/mL (≈ 0.946 µM) | – | 32 µg/mL (≈ 60.5 µM) | 0.06 µg/mL (≈ 0.114 µM) | CCN(CC)c1cc(NC=O)c(O)c2c1CC1CC3[C@H](N(C)C)C(=O)C(C(N)=O)=C(O)[C@@]3(O)C(=O)C1=C2O (stereo partly drawn)
2 µg/mL | 1 µg/mL | > 32 µg/mL | 32 µg/mL | 1 µg/mL | 2 µg/mL | 0.5 µg/mL | 2 µg/mL | 2 µg/mL | 32 µg/mL | 0.25 µg/mL | CN(C)c1cc(NC(=O)CN)c(O)c2c1CC1CC3[C@H](N(C)C)C(=O)C(C(N)=O)=C(O)[C@@]3(O)C(=O)C1=C2O.O=C(O)C(F)(F)F (stereo partly drawn)
> 128 µg/mL | > 128 µg/mL | 16 µg/mL | > 128 µg/mL | 0.12 µg/mL | 1 µg/mL | 0.12 µg/mL | 16 µg/mL | – | > 128 µg/mL | 0.25 µg/mL | CC(=O)Nc1cc(I)c2c(c1O)C(O)=C1C(=O)[C@]3(O)C(O)=C(C(N)=O)C(=O)[C@@H](N(C)C)C3CC1C2.O=S(=O)(O)O (stereo partly drawn)
> 32 µg/mL | 4 µg/mL (≈ 7.77 µM) | 8 µg/mL (≈ 15.5 µM) | > 32 µg/mL | 0.25 µg/mL (≈ 0.486 µM) | 1 µg/mL (≈ 1.94 µM) | 0.25 µg/mL (≈ 0.486 µM) | 8 µg/mL (≈ 15.5 µM) | – | > 32 µg/mL | 0.25 µg/mL (≈ 0.486 µM) | CC(=O)Nc1cc(N(C)C)c2c(c1O)C(O)=C1C(=O)[C@]3(O)C(O)=C(C(N)=O)C(=O)[C@@H](N(C)C)C3CC1C2 (stereo partly drawn)
1 µg/mL | 1 µg/mL | 4 µg/mL | 4 µg/mL | 0.25 µg/mL | 0.5 µg/mL | 0.12 µg/mL | 2 µg/mL | 0.5 µg/mL | 8 µg/mL | 0.06 µg/mL | CN(C)CC(=O)Nc1cc(I)c2c(c1O)C(=O)C1=C(O)[C@]3(O)C(O)=C(C(N)=O)C(=O)[C@@H](N(C)C)C3CC1C2.Cl (stereo partly drawn)
32 µg/mL | 1 µg/mL | > 32 µg/mL | > 32 µg/mL | 0.03 µg/mL | 1 µg/mL | < 0.015 µg/mL | 0.25 µg/mL | – | > 32 µg/mL | 0.06 µg/mL | CN(C)[C@@H]1C(=O)C(C(N)=O)=C(O)[C@@]2(O)C(=O)C3=C(O)c4c(ccc(NC=O)c4O)CC3CC12.O=S(=O)(O)O (stereo partly drawn)
> 32 µg/mL | 8 µg/mL | 32 µg/mL | > 32 µg/mL | 0.12 µg/mL | 2 µg/mL | 0.12 µg/mL | 8 µg/mL | 0.5 µg/mL | > 32 µg/mL | 0.25 µg/mL | CC(=O)Nc1ccc2c(c1O)C(O)=C1C(=O)[C@]3(O)C(O)=C(C(N)=O)C(=O)[C@@H](N(C)C)C3CC1C2.O=S(=O)(O)O (stereo partly drawn)
1 µg/mL | 1 µg/mL | 1 µg/mL | 4 µg/mL | 0.5 µg/mL | 0.5 µg/mL | 0.5 µg/mL | 1 µg/mL | 0.5 µg/mL | 4 µg/mL | 0.25 µg/mL | CCN(CC)c1cc(NC(=O)CN(C)C)c(O)c2c1CC1CC3[C@H](N(C)C)C(=O)C(C(N)=O)=C(O)[C@@]3(O)C(=O)C1=C2O.Cl (stereo partly drawn)
32 µg/mL (≈ 59 µM) | 32 µg/mL (≈ 59 µM) | 2 µg/mL (≈ 3.69 µM) | > 32 µg/mL | 0.12 µg/mL (≈ 0.221 µM) | 2 µg/mL (≈ 3.69 µM) | 0.12 µg/mL (≈ 0.221 µM) | 32 µg/mL (≈ 59 µM) | – | > 32 µg/mL | 0.25 µg/mL (≈ 0.461 µM) | CCN(CC)c1cc(NC(C)=O)c(O)c2c1CC1CC3[C@H](N(C)C)C(=O)C(C(N)=O)=C(O)[C@@]3(O)C(=O)C1=C2O (stereo partly drawn)
> 32 µg/mL | 16 µg/mL | 4 µg/mL | > 32 µg/mL | 0.03 µg/mL | 8 µg/mL | < 0.015 µg/mL | 1 µg/mL | – | 32 µg/mL | 0.5 µg/mL | CN(C)[C@@H]1C(=O)C(C(N)=O)=C(O)[C@@]2(O)C(=O)C3=C(O)c4c(ccc(N)c4O)CC3CC12.O=S(=O)(O)O (stereo partly drawn)
> 32 µg/mL | 1 µg/mL (≈ 2 µM) | 4 µg/mL (≈ 7.99 µM) | > 32 µg/mL | 0.03 µg/mL (≈ 0.0599 µM) | 0.06 µg/mL (≈ 0.12 µM) | 0.03 µg/mL (≈ 0.0599 µM) | 0.25 µg/mL (≈ 0.499 µM) | 8 µg/mL (≈ 16 µM) | 16 µg/mL (≈ 32 µM) | 0.03 µg/mL (≈ 0.0599 µM) | CN(C)c1cc(NC=O)c(O)c2c1CC1CC3[C@H](N(C)C)C(=O)C(C(N)=O)=C(O)[C@@]3(O)C(=O)C1=C2O (stereo partly drawn)
> 32 µg/mL | > 32 µg/mL | 0.5 µg/mL | > 32 µg/mL | < 0.015 µg/mL | 0.5 µg/mL | 0.03 µg/mL | 4 µg/mL | – | > 32 µg/mL | 0.12 µg/mL | CN(C)[C@@H]1C(=O)C(C(N)=O)=C(O)[C@@]2(O)C(=O)C3=C(O)c4c(O)c(N)cc(I)c4CC3CC12.O=S(=O)(O)O (stereo partly drawn)
32 µg/mL | 8 µg/mL | 0.25 µg/mL | 16 µg/mL | 0.06 µg/mL | 0.5 µg/mL | 0.06 µg/mL | 0.5 µg/mL | 8 µg/mL | 4 µg/mL | 0.25 µg/mL | CN(C)c1cc(N)c(O)c2c1CC1CC3[C@H](N(C)C)C(=O)C(C(N)=O)=C(O)[C@@]3(O)C(=O)C1=C2O.Cl (stereo partly drawn)
> 32 µg/mL | 32 µg/mL | 16 µg/mL | > 32 µg/mL | 0.03 µg/mL | 4 µg/mL | 0.03 µg/mL | 0.5 µg/mL | – | > 32 µg/mL | 0.25 µg/mL | CN(C)[C@@H]1C(=O)C(C(N)=O)=C(O)[C@@]2(O)C(=O)C3=C(O)c4c(O)c(NC=O)cc(I)c4CC3CC12.O=S(=O)(O)O (stereo partly drawn)

SMILES | MIC [1] | MIC [2] | MIC [3] | MIC [4] | MIC [5] | MIC [6] | MIC [7] | MIC [8] | MIC [9] | MIC [10] | MIC [11]
CN(C)c1ccc(O)c2c1C[C@H]1C[C@H]3[C@H](N(C)C)C(O)=C(C(N)=O)C(=O)[C@@]3(O)C(O)=C1C2=O [MINOCYCLINE] | 16 µg/mL (≈ 35 µM) | > 32 µg/mL | 0.25 µg/mL (≈ 0.546 µM) | 4 µg/mL (≈ 8.74 µM) | 0.12 µg/mL (≈ 0.262 µM) | 4 µg/mL (≈ 8.74 µM) | 0.12 µg/mL (≈ 0.262 µM) | 1 µg/mL (≈ 2.19 µM) | 8 µg/mL (≈ 17.5 µM) | 4 µg/mL (≈ 8.74 µM) | –
CN(C)CC(=O)Nc1cc(N(C)C)c2c(c1O)C(=O)C1=C(O)[C@]3(O)C(O)=C(C(N)=O)C(=O)[C@@H](N(C)C)C3CC1C2.Cl (stereo partly drawn) | 0.25 µg/mL | 0.25 µg/mL | 2 µg/mL | 1 µg/mL | 0.12 µg/mL | 0.25 µg/mL | 0.06 µg/mL | 0.25 µg/mL | 0.12 µg/mL | 2 µg/mL | 0.06 µg/mL
CN(C)[C@@H]1C(O)=C(C(N)=O)C(=O)[C@@]2(O)C(O)=C3C(=O)c4c(O)cccc4[C@@](C)(O)[C@H]3C[C@@H]12 [TETRACYCLINE] | > 32 µg/mL | > 32 µg/mL | > 32 µg/mL | > 32 µg/mL | 0.25 µg/mL (≈ 0.563 µM) | > 32 µg/mL | 0.25 µg/mL (≈ 0.563 µM) | 1 µg/mL (≈ 2.25 µM) | 32 µg/mL (≈ 72 µM) | 32 µg/mL (≈ 72 µM) | –
